CHOP UPR activ = activators of apoptotic CHOP UPR arm, primary screen, cell-based, CHO-CHOP luciferase reporter, luminescence, uHTS; 330,000 tested, 0.34% active; activation, % at 10 µM; UPR activation; percent of tunicamycin response over DMSO baseline;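 active = at 10 µM dose, activation of 40% or more, normalized to positive control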
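Material: CHO-CHOP cells, stable luciferase reporter of PERK-eIF2a-CHOP signalling; quantity: 500 reporter cells seeded per well; buffer or medium: F12 medium containing 10% fetal bovine serum; compound: one dose, 10 µM in 0.5% DMSO; incubation: 6 h compound treatment, 37 °C; measured by: Steady-Glo luciferase luminescence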
UBC13 inh = UBC13 polyubiquitin chain formation inhibitors, primary screen, biochemical, TR-FRET, uHTS | 330,000 tested, 0.47% active | Ubiquitin-conjugating enzyme E2 N (Homo sapiens), P61088 | inhibition, % at 20 µM | AID 485273, 2010; in the data active = inhibition above about 45%, passing the limit was not always enough; inconclusive = no clear call, values can overlap the other calls
Mdm2 MdmX PPI = inhibitors of human Mdm2-MdmX association, primary screen, cell-based, luminescence, split luciferase, SaOS-2, uHTS; Protein Mdm4 (Homo sapiens) + E3 ubiquitin-protein ligase Mdm2 (Homo sapiens), …; SaOS-2 split-luciferase Mdm2/MdmX complementation; inhibition, % at 8 µM; 330,000 tested, 3% active;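 active = inhibition of at least 50% at 8 µM in the primary screen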
Target sequence (O15151 whole entry, looked up): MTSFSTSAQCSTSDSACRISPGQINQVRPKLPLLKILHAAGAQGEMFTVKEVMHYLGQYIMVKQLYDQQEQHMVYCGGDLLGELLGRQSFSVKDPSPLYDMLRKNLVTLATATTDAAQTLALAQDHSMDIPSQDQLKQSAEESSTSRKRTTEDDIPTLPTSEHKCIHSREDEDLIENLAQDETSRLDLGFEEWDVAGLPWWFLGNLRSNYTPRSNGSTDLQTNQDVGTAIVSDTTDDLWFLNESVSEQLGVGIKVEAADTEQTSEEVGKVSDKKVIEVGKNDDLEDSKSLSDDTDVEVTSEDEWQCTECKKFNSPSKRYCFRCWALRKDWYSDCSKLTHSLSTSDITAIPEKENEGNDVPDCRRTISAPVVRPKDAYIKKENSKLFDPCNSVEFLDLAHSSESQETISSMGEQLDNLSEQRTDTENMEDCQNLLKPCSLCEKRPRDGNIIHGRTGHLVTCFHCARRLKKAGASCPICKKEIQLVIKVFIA
Target sequence (Q00987 whole entry, looked up): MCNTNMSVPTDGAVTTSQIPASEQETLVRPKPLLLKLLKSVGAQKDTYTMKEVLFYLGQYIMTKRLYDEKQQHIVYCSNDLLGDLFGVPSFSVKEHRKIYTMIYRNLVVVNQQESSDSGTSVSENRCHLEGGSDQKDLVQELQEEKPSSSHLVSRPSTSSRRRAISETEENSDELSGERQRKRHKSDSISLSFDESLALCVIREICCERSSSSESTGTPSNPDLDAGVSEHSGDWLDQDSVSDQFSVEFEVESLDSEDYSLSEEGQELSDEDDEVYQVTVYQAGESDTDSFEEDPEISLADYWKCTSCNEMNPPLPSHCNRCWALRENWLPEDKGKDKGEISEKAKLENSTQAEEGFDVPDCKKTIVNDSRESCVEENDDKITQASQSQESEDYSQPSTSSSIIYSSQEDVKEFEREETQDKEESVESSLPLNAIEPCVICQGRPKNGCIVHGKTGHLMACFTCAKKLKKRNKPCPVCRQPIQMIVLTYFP
Apaf-1 inh = inhibitors of human Apaf-1 apoptosome, primary screen, biochemical, DEVD-Rh110 fluorescence, uHTS | 330,000 tested, 0.71% active | AID 489030, 2010 | inhibition, % at 20 µM | reconstituted apoptosome caspase-3 activity | Apoptotic protease-activating factor 1 (Homo sapiens), O14727; active = inhibition of at least 40% at 20 µM
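Material: biochemical Apaf-1 apoptosome reconstitution. Medium: Hepes buffer, pH 7.5. Also added: cytochrome c activation, bis-DEVD rhodamine 110 substrate. Timing: 30 min compound preincubation, 50 min activation, room temperature. Measured by: rhodamine 110 fluorescence at Ex 480/Em 540 nm.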
XBP1 UPR activ = activators of adaptive XBP1 UPR arm, primary screen, cell-based, CHO-XBP1 luciferase reporter, luminescence, uHTS; 330,000 tested, 0.33% active; IRE1-XBP1 UPR activation; percent of tunicamycin response, DMSO as zero; activation, % at 20 µM;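 active = versus positive control, 20 µM dose yields 30% or more activation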
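Assay system: IRE1-XBP1 luciferase reporter CHO line. Input: 1000 cells/well. Buffer or medium: F12 with 10% serum. Doses: 20 µM, 1% DMSO. Times: overnight seeding at 37 °C, 6 h compound treatment at 37 °C. Technique: Steady-Glo luciferase glow luminescence, 10 min after reagent addition.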
Mdm2-MdmX conf = Mdm2-MdmX complex disruptors, retested hits, confirmation, luminescence, single concentration. shares compounds with Mdm2 MdmX PPI. 10,000 tested, 55% active. Mdm2-MdmX binding, luminescent assay. AID 489028, 2010. inhibition, % at 8 µM; in the data active = inhibition above about 40%
Full FLuc ctr = full-length luciferase signal inhibition, confirmation, counter-screen for Mdm2/MdmX interaction inhibitor project, cell-based, single concentration, SaOS-2. shares compounds with Mdm2 MdmX PPI. SaOS-2 full-length luciferase counterscreen, luminescence. inhibition, % at 8 µM. 6,200 tested, 77% active. AID 504607, 2011;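 active = mean inhibition at 8 µM reaching about 37%, which flags the compound as non-specific, limit read from the data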;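 also: p53-null SaOS-2 cells with luciferase driven by a doxycycline-inducible promoter; compound on cells about two nights before reading with doxycycline added after day one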
Numbers stand for hits; . = inactive; ? = inconclusive; / = no result shown. Compounds with a hit are over-represented: about 4.1% of the library has one in this group of screens.

SMILES	CHOP UPR activ	UBC13 inh	Mdm2 MdmX PPI	Apaf-1 inh	XBP1 UPR activ	Mdm2-MdmX conf	Full FLuc ctr
Cc1ccc(/C=C/C(=O)OCC(=O)NCc2cccs2)o1	.	.	.	.	.	/	/
O=c1nc(N2CCCC2)nc(N2CCCC2)[nH]1	.	.	.	.	.	/	/
C=CCc1cc(/C=C2/NC(=S)NC2=O)cc(OC)c1O	.	.	55	.	.	.	/
Cc1ccc(S(=O)(=O)c2nc(-c3ccccc3Cl)oc2N(C)C)cc1	.	.	56	.	.	72	73
Cn1cnnc1Sc1ccc(/C=C/C(=O)c2ccc(O)cc2)cc1[N+](=O)[O-]	.	.	51	.	.	.	53
C[C@]12c3[nH]c4ccc(Cl)cc4c3CCN1C(=O)[C@@H](CC(=O)NCc1ccco1)C[C@@H]2C(=O)N1CCCCC1	.	/	.	.	.	/	/
CCCC(=O)NC(c1ccc(C)cc1)c1ccc2cccnc2c1O (configuration not stated)	.	.	81	.	.	87	53
COc1ccccc1/C=C/C(=O)OCC(=O)Nc1ccc(Cl)cn1	.	.	55.1	.	.	51.4	59.9
COc1cc(NC(=O)c2ccc(C)cc2)ccc1NC(=O)c1cc2ccccc2o1	.	.	57	.	.	.	90
COc1ccc2nc(SCC(=O)Nc3ccc(S(=O)(=O)Nc4nccc(C)n4)cc3)[nH]c2c1	.	.	.	.	.	/	/
Cc1ccc(CC(=O)Nc2nc3c(s2)CCCC3)cc1	.	.	87	.	.	79	37
O=c1nc(Nc2ccccc2)oc2ccccc12	.	.	.	.	.	/	/
Nc1cc(=O)[nH]c(SCC(=O)NC2CCCCCCC2)n1	.	.	.	.	.	/	/
COC(=O)CC(c1ccc(OC)c(OC)c1)c1ccc(OC)c(OC)c1	.	.	.	.	.	/	/
O=[N+]([O-])c1c(NCCCO)cc(Sc2nc3ccccc3s2)c2nonc12	.	.	99	98	.	56	.
COc1cc(NC(=O)c2cccc(F)c2)ccc1NC(=O)c1cc2ccccc2o1	.	.	87	.	.	62	86
CCc1cc2c(SCc3nc4sc(C(C)=O)c(C)c4c(=O)[nH]3)ncnc2s1	.	.	.	.	.	/	/
CCCC(=O)NC(c1ccc(Cl)cc1)c1ccc2cccnc2c1O (configuration not stated)	.	.	78	.	.	84	57
CC(/C=C1\SC(=S)N(CCC(=O)Nc2ccc(O)cc2)C1=O)=C\c1ccccc1	.	.	62	.	.	.	/
CCOc1cc(C(=O)N2CCC(CC3CC(c4ccc(Cl)cc4)=NO3)(C(=O)NCC3CCCCC3)CC2)cc(OCC)c1OCC (configuration not stated)	.	.	.	.	.	/	/
CC(C)=CCC[C@](C)(O[C@@H]1O[C@H](CO[C@@H]2O[C@H](CO)[C@@H](O)[C@H](O)[C@H]2O)[C@@H](O)[C@H](O)[C@H]1O)C1CC[C@]2(C)C1C(=O)CC1[C@@]3(C)CC[C@H](O[C@H]4O[C@@H](CO)[C@H](O)[C@@H](O)[C@@H]4O)C(C)(C)C3CC[C@]12C (some centres not stated)	.	.	.	.	.	/	/
Cc1ccc(-c2csc(=Nc3cccnc3)n2CCCn2ccnc2)cc1C	.	.	71	.	.	75	.
CCOC(=O)c1c(CN2CCOCC2)oc2ccc(OC)cc12	.	.	.	.	.	/	/
CC1Cc2ccccc2N1C(=O)CSc1nc2c(c(=O)n(C)c(=O)n2C)n1Cc1ccccc1 (configuration not stated)	.	.	50.4	.	.	.	/
Cc1ccc2nc(-c3cccnc3)c(Nc3ccccc3C)n2c1	.	.	.	.	.	/	/
